# Most compounds without a hit are left out; they make up all but 3.7% or so of the library.
# KCC2 mod – modulators of human KCC2 chloride dependent transport. Q9H2X9. AID 1456. actives 2.2% (n = 190,000). B-score of Tl+ flux slope (higher = more flux/activation; lower = inhibition) at 10 µM. KCC2 cells, thallium flux FluoZin-2 fluorescence;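 active = thallium flux slope and its plate-corrected score both differing from the plate sample mean at a set confidence after two filtering rounds, in either direction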;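 also: slope of fluorescence scaled to starting intensity during 10 to 20 s after thallium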
# Target sequence (Q9H2X9 whole entry, looked up): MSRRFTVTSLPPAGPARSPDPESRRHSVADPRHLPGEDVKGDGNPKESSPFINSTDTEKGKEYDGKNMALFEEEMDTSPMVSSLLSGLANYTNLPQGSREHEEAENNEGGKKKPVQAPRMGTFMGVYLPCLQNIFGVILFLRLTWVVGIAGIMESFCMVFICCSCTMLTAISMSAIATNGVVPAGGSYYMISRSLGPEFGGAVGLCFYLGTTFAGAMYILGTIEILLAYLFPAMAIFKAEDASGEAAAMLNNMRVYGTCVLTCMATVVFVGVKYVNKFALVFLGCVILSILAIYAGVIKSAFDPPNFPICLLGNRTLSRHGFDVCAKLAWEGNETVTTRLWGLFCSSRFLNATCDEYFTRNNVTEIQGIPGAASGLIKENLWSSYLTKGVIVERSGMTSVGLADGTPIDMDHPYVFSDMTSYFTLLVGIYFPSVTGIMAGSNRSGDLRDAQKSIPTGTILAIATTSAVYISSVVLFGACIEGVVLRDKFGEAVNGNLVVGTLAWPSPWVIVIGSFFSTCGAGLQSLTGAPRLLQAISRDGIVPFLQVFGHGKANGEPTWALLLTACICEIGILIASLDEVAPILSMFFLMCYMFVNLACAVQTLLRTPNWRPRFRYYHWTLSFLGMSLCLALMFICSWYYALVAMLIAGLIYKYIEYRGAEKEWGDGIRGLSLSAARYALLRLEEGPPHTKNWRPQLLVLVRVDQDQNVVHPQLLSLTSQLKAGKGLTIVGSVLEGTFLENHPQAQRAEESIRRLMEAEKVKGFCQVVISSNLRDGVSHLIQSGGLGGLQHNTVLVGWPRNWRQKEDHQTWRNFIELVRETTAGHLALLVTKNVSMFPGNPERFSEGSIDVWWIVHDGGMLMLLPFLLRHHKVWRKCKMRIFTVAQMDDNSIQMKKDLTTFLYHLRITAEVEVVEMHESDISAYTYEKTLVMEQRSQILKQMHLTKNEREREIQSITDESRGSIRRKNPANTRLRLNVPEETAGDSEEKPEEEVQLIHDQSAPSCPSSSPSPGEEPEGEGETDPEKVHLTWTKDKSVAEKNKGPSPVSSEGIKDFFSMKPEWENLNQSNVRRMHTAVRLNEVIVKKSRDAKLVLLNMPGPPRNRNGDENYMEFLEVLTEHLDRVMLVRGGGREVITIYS
# ROMK primary – modulators of human ROMK potassium channel; P48048; Tet-inducible ROMK, thallium flux fluorescence; actives lie on both sides; B-score at 10 µM; actives 2% (n = 130,000); AID 1918;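 active = signal ratio slope over the read window, or its plate-corrected B-score, at least 3 SD from the plate mean, either direction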;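 also: B-score of the F/F0 ratio slope over 7 to 12 s after thallium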
# bCat nuc transl – beta-catenin nuclear translocation modulation; HeLa beta-catenin nuclear translocation, immunofluorescence imaging; nuclear translocation activity, % at 5 µM; actives 0.3% (n = 190,000); AID 1665;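 active = nuclear translocation activity above 50% at 5 µM, with a well cell count of 50 or more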;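 also: per-cell ratio of nuclear to cytoplasmic median beta-catenin stain intensity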
#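 assay system = human HeLa cells, endogenous beta-catenin | times = compound treatment 24 h, 37°C, 5% CO2 | detection = Anti-beta-catenin immunofluorescence on PFA-fixed, Triton-permeabilized cells, DAPI nuclei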
# MT stabilizer – stabilizes microtubules in HeLa cells | HeLa tubulin immunostaining HCS, 24 h; share of cells brighter than vehicle mean+2SD | AID 2205 | actives 0.83% (n = 200,000) | % tubulin-high responders, % at 10 µM;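 active = plate Z-score above 3 for both tubulin-high and condensed-nucleus cell shares, with cell loss under 80%, at 10 µM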;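 also: anti alpha tubulin signal scored within the nucleus-defined area of each cell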
# Redox H2O2 prof – compounds producing H2O2 with reducing agent – biochemical, NIH compound library profiling, artefact control for MLSCN library redox annotation, primary screen. DTT-dependent redox cycling H2O2, phenol red/HRP absorbance; 100% = 100 µM peroxide control, 0% = buffer. activation, % at 10 µM. actives 0.03% (n = 200,000);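 active = activation of at least 50% relative to the plate's high and low controls in the primary single-dose screen; inactive = activation below 50%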;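 also: compound incubated with DTT at 0.8 mM final as the reducing agent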
# A number is an active result; - = inactive; . = no result given.
SMILES,KCC2 mod,ROMK primary,bCat nuc transl,MT stabilizer,Redox H2O2 prof
CC(C)CNC(=S)NC(=O)c1ccc(Cl)cc1Cl,39.3,.,-,-,-
COc1cc(-c2nnc3n2N=C(c2ccccc2)CS3)cc(OC)c1OC,-,.,92.9,45.9,-
COc1cc(C2C3=C(CCCC3=O)Nc3ccc4ncccc4c32)ccc1O (configuration not stated),-,-,-,33,-
CCOc1ccccc1OCC(=O)N/N=C(\C)Cc1ccc(OC)cc1,-,-,-,15,-
CCc1cc(-c2n[nH]c(C)c2-c2nc3ccccc3n2C)c(O)cc1O,-,-,-,14,-
COc1ccc(CN(C)Cc2nc3scc(-c4ccccc4)c3c(=O)[nH]2)cc1OC,-,-,-,-,-
COC(=O)c1ccc(-c2nc3ccc(C)cc3o2)cc1,.,.,-,52,-
CCOc1ccc(C2c3cc(OC)c(OC)cc3CC(=O)N2c2ccc(OC)cc2)cc1 (configuration not stated),.,-,-,42,-
O=C(NCc1cccs1)C1CC(c2ccc(Cl)c(Cl)c2)=NO1 (configuration not stated),-,.,62,-,-
CCOC(=O)c1sc(C)c(C(=O)NC2CCCCC2)c1N,-,.,118.5,-,-
Cn1cccc1C(=O)OCC(=O)NC(=O)NC1CCCCC1,-,-,-,-,-
COc1ccc2c(c1)c(C(O)CN1CCN(Cc3ccc4c(c3)OCO4)CC1)c(C)n2C (configuration not stated),-,.,-,-,-
COc1ccccc1NC(=O)/C(C#N)=C/c1cc([N+](=O)[O-])ccc1N1CCCC1,-,.,-,-,-
O=C(/C=C/c1ccco1)NC(=S)Nc1nc(-c2ccc(Cl)cc2)cs1,-,.,-,12,-
Cc1nc(SCC(=O)Nc2ccc3c(c2)OCO3)c(C#N)c2c1CCCC2,.,-,-,-,-
O=C(NC(=S)N1CCc2ccccc21)c1ccccc1,51.4,.,-,-,-
Cc1ccc(NC(=O)c2ccc(Cl)cc2[N+](=O)[O-])nc1,-,-,-,36.4,-
COc1cccc(CN(CC(=O)NC2CCCC2)C(=O)Cn2nnc(-c3cccs3)n2)c1,-,.,-,-,-
COc1ccccc1-n1cnc2cc(NCc3cccs3)ccc21,-,.,162.2,18.0,-
CCOC(=O)c1sc(NC(=S)NC(=O)c2ccco2)nc1C,47,.,-,-,-
CCOc1ccc(CCNC(=O)CN2C(=O)NC(CCSC)C2=O)cc1OCC (configuration not stated),-,-,-,-,-
CNC(=S)N/N=C/c1cc(C)ccc1C,-,-,-,-,-
COc1cccc2cc(C(=O)Nc3ccc(S(=O)(=O)NCC4CCCO4)cc3)c(=O)oc12 (configuration not stated),-,-,-,.,.
Cc1cc(C)cc(NC(=O)CSc2nc(CSc3ccc(Cl)cc3)cc(=O)[nH]2)c1,-,-,-,.,.
COc1ccc(N2CCc3c(C)nc(SC)nc32)cc1,-,-,-,17,-
SMILES,KCC2 mod,ROMK primary,bCat nuc transl,MT stabilizer,Redox H2O2 prof
COc1ccccc1CNC(=O)COC(=O)CCC(=O)c1cccs1,-,-,-,-,-
O=C1N/C(=N\N=C\c2cccs2)SC1Cc1cccc(Cl)c1Cl (configuration not stated),-,.,60,-,-
O=C(N1CCOCC1)n1cnc2ccccc21,-,-,-,-,-
CCOn1c(=O)c(-c2cccs2)[n+]([O-])c2ccccc21,3.78,.,-,-,-
COC(=O)c1ccc(C2N=C(c3cccs3)CC(c3ccccc3O)N2)cc1 (configuration not stated),-,-,-,-,-
COC(=O)C1=NN(C(=O)c2ccc(Cl)cc2)C(O)(c2ccccc2)C1 (configuration not stated),17,.,-,-,-
CCOc1ccccc1N1CC(O)=C(c2nc3ccccc3s2)C1=N,-,-,-,28,-
COc1cccc(CN(C)CC(=O)NC(=O)NCc2ccccc2)c1,-,.,.,-,-
Cc1ccc(Oc2ccc(S(=O)(=O)N3CCOCC3)cc2C(N)=O)c(-n2nc3ccccc3n2)c1,.,.,-,27,-
Cc1ccc(C(=O)NNC(=S)NC(=O)c2ccc(Cl)cc2Cl)cc1,59.1,5.77,-,-,-
CC1CCc2sc(C(=O)OCC(=O)NCc3ccc(F)cc3)cc2C1 (configuration not stated),-,.,119.1,-,-
COc1cccc(/C=C/C(=O)NCc2ccc(S(N)(=O)=O)cc2)c1,-,.,-,.,.
COC(=O)CN1C(C)=Nc2ccc(C)cc2C1c1ccccc1 (configuration not stated),-,-,-,-,-
CCOc1ccc(-c2n[nH]c(C)c2-c2ccccc2OC)c(O)c1,.,-,-,27,-
COc1ccc(C2NC(=S)NC(C)=C2C(=O)Nc2ccccn2)cc1 (configuration not stated),-,-,-,9.2,-
CCCCNC(=O)CN1C(=O)NC(CCc2ccccc2)C1=O (configuration not stated),-,-,-,-,-
Cc1nc(Nc2ccc(C(=O)O)cc2)sc1-c1ccccc1,-,3.7,-,-,-
CC(C)CC1c2[nH]c3ccccc3c2CCN1C(=O)CCC(=O)N(C)C (configuration not stated),-,-,-,-,-
Nc1ccc(C(=O)n2c3ccccc3c3ccccc32)cc1,-,-,.,45.5,-
O=C(CSc1nc2ccccc2s1)NCc1ccc2c(c1)OCO2,-,.,-,-,-
C/C(=N/NC(=O)CNC(=O)c1cccs1)c1ccco1,-,.,-,.,.
CCOc1ccc(Cl)cc1S(=O)(=O)n1cnc2ccccc21,.,.,.,24.2,-
Cc1sc2ncnc(SCC(=O)N(C)C3CCS(=O)(=O)C3)c2c1C (configuration not stated),-,-,-,-,-
COc1cc(/C=C2\C(C)=C(C#N)c3nc(N)c(C#N)c(C)c32)ccc1OCC(=O)O,-,-,-,.,.
N#Cc1ccc(NC(=O)Nc2ccc(Cl)cc2)cc1,-,.,-,-,-
SMILES,KCC2 mod,ROMK primary,bCat nuc transl,MT stabilizer,Redox H2O2 prof
Cn1cccc1C(=O)OCC(=O)N1c2ccccc2NC(=O)C1(C)C,-,-,-,-,-
CCOC(=O)N1CCN(C(=O)c2ccccc2-c2ccccc2)CC1,-,.,-,32.1,-
COc1ccc(C2SCC(C(=O)O)N2C(C)=O)cc1 (configuration not stated),-,-,-,-,-
Cc1cc(=O)oc(C)c1C(=O)Nc1ccc(N(C)C)cc1,-,.,-,.,.
CC(=O)N1CC(=O)N=C1SCC(=O)Nc1nc(C)c(-c2ccccc2)s1,-,-,-,-,-
Cc1ccc(C(=O)NC(=S)NNC(=O)c2ccccc2[N+](=O)[O-])cc1,-,.,-,-,-
CC(C)CNC(=S)NC(=O)c1ccc(F)cc1,18.4,-,-,-,-
S=C1CCSc2ccc(Cl)cc2N1,9.8,.,-,-,-
COCCOC(=O)c1[nH]c2c(c1C)C(=O)CC(c1cccs1)C2 (configuration not stated),-,-,-,23.3,-
COc1ccc(CN(C)CC(=O)NC(=O)NCc2ccccc2)cc1OC,4.96,.,-,-,-
